Laboratory results published in ChEMBL document CHEMBL1949636, “Optimization of phenylacetic acid derivatives for balanced CRTH2 and DP dual antagonists” (Bioorg Med Chem Lett, 2012).

Legend:
[1] = target: T1, Prostaglandin D2 receptor 2 (Homo sapiens, UniProt Q9Y5Y4); test: Displacement of [3H]PGD2 from human CRTH2 receptor expressed in HEK293 cells by scintillation counting in presence of 0.5% BSA; type: cell-based
T1 sequence (Q9Y5Y4 whole entry): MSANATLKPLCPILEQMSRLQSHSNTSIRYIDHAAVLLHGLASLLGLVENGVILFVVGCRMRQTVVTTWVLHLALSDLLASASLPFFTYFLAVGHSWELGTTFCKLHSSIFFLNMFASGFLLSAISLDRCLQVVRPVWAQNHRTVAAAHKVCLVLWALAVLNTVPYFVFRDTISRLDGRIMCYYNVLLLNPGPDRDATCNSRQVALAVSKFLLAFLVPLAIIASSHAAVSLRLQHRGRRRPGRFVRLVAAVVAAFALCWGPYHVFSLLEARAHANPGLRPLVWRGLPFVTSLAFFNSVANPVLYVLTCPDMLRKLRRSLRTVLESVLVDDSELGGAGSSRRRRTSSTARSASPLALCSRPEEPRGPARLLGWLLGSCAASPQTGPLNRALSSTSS
Procedure, shortened: (§1)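 Radioligand binding to intact HEK 293 cells stably expressing human CRTH2 or DP. Cells incubated with [3H]-PGD2 and increasing compound concentrations in binding buffer containing 0.5% BSA. After washing, bound [3H]-PGD2 counted by scintillation. […] Mean of three experiments; standard deviation 30%.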

[2] = target: T2, Prostaglandin D2 receptor (Homo sapiens, UniProt Q13258); test: Displacement of [3H]PGD2 from human DP receptor expressed in HEK293 cells by scintillation counting in presence of 0.5% BSA; type: cell-based; procedure, shortened: as §1
T2 sequence (Q13258 whole entry): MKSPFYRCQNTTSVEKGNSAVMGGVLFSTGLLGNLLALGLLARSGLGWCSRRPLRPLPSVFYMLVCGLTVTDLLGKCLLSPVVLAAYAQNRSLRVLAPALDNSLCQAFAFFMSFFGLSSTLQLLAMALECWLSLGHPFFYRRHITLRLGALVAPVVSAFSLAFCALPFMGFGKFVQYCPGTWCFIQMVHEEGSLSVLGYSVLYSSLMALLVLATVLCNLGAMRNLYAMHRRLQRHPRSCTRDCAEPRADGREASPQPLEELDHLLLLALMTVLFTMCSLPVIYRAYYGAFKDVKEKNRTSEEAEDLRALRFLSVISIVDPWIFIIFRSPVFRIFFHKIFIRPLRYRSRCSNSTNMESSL

[3] = target: T3, Prostaglandin D2 receptor 2 (Homo sapiens) (UniProt Q9Y5Y4); test: Antagonist activity at CRTH2 receptor in human eosinophol assessed as inhibition of PGD2-induced eosinophol shape change preincubated for 10 mins prior PGD2 stimulation measured after 10 mins by FACS flow cytometry; type: functional
T3 sequence (whole entry): T1 sequence (Q9Y5Y4 whole entry)
Procedure, shortened: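 Granulocytes enriched from normal donor peripheral blood by density-gradient centrifugation; erythrocytes removed by ACK lysis. Cells pre-incubated 10 min at room temperature with antagonist or vehicle (0.05% DMSO), then stimulated with PGD2 (600–0.003 nM, 1:3 dilution) 10 min at 37 °C. Fixed in 1% final paraformaldehyde. Eosinophils gated as FL2-positive; geometric mean forward scatter used to derive IC50.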

[4] = target: T2, Prostaglandin D2 receptor; test: Displacement of [3H]PGD2 from human DP receptor expressed in HEK293 cells by scintillation counting in presence of 50% plasma; type: cell-based
Procedure, shortened: (§2)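 Whole-cell [3H]-PGD2 binding on HEK 293 cells stably expressing human CRTH2 or DP, run in binding buffer containing 50% human plasma. Test compound added at increasing concentrations. Cells washed, and remaining bound radioligand measured by scintillation counting. Mean of three experiments; standard deviation 30%.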

[5] = target: T4, Prostaglandin D2 receptor (Homo sapiens) (UniProt Q13258); test: Antagonist activity at DP receptor in PGD2-stimulated human platelets in 80% whole blood assessed as inhibition of IBMX-stimulated cAMP production preincubated for 30 mins prior PGD2 stimulation measured after 60 mins by immunoassay; type: functional, tissue-based
T4 sequence (whole entry): T2 sequence (Q13258 whole entry)
Procedure, shortened: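 IBMX added to human whole blood at 1 mM final. Treated blood incubated with antagonist 30 min at 37 °C, then transferred to PGD2 at various concentrations for 60 min at 37 °C. Blood lysed and cAMP measured by direct immunoassay. PGD2-stimulated cAMP curves fitted with a Hill model.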

[6] = target: T1, Prostaglandin D2 receptor 2; test: Displacement of [3H]PGD2 from human CRTH2 receptor expressed in HEK293 cells by scintillation counting in presence of 50% plasma; type: cell-based; procedure, shortened: as §2

CCCCNC(=O)c1ccc([S+]([O-])c2ccc(CC(=O)O)cc2)c(NS(=O)(=O)c2ccc(Cl)cc2Cl)c1 (stereo not drawn)
IC50 [1]: 660 nM | IC50 [2]: > 10000 nM

CCCCNC(=O)c1ccc(Oc2ccc(CC(=O)O)nc2)c(NS(=O)(=O)c2ccc(Cl)cc2Cl)c1
IC50 [1]: 10 nM | IC50 [2]: 230 nM

CCCc1nc(-c2ccc(Oc3ccc(CC(=O)O)cc3OC)c(NS(=O)(=O)c3ccc(Cl)cc3Cl)c2)c[nH]1
Kb [3]: 0.18 nM | IC50 [4]: 110 nM | Kb [5]: 50 nM | IC50 [6]: 20 nM | IC50 [1]: 2 nM | IC50 [2]: 10 nM

CCCCNC(=O)c1ccc(Cc2ccc(CC(=O)O)cc2OC)c(NS(=O)(=O)c2ccc(Cl)cc2Cl)c1
IC50 [1]: 2 nM | IC50 [2]: 6 nM

CCc1noc(-c2ccc(Oc3ccc(CC(=O)O)cc3OC)c(NS(=O)(=O)c3ccc(Cl)cc3Cl)c2)n1
IC50 [1]: 770 nM | IC50 [2]: 23 nM

CCCCNC(=O)c1ccc(Oc2ccc3c(CC(=O)O)c[nH]c3c2)c(NS(=O)(=O)c2ccc(Cl)cc2Cl)c1
IC50 [1]: 3 nM | IC50 [2]: 83 nM

CCCCNC(=O)c1ccc(S(=O)(=O)c2ccc(CC(=O)O)cc2)c(NS(=O)(=O)c2ccc(Cl)cc2Cl)c1
IC50 [1]: 400 nM | IC50 [2]: > 10000 nM

CCCc1nc(-c2ccc(Oc3ccc(CC(=O)O)cc3OC)c(NS(=O)(=O)c3ccc(Cl)cc3Cl)c2)n[nH]1
IC50 [1]: 4 nM | IC50 [2]: 10 nM

CCc1nc(-c2ccc(Oc3ccc(CC(=O)O)cc3OC)c(NS(=O)(=O)c3ccc(Cl)cc3Cl)c2)n[nH]1
IC50 [1]: 6 nM | IC50 [2]: 15 nM

CCCCNC(=O)c1ccc(Oc2ccc3c(c2)OCC3CC(=O)O)c(NS(=O)(=O)c2ccc(Cl)cc2Cl)c1 (stereo not drawn)
IC50 [1]: 580 nM | IC50 [2]: 150 nM

CCCCNC(=O)c1ccc(Sc2ccc(CC(=O)O)cc2)c(NS(=O)(=O)c2ccc(Cl)cc2Cl)c1
IC50 [1]: 21 nM | IC50 [2]: 630 nM

CCCCNC(=O)c1ccc(Oc2ccc(CC(=O)O)cn2)c(NS(=O)(=O)c2ccc(Cl)cc2Cl)c1
IC50 [1]: 310 nM | IC50 [2]: 480 nM

CCCCNC(=O)c1ccc(Oc2ccc3c(CC(=O)O)coc3c2)c(NS(=O)(=O)c2ccc(Cl)cc2Cl)c1
IC50 [1]: 5 nM | IC50 [2]: 5 nM

CCCCNC(=O)c1ccc(Oc2ccc3c(ccn3CC(=O)O)c2)c(NS(=O)(=O)c2ccc(Cl)cc2Cl)c1
IC50 [1]: 2 nM | IC50 [2]: 29 nM

CCCc1cc(-c2ccc(Oc3ccc(CC(=O)O)cc3OC)c(NS(=O)(=O)c3ccc(Cl)cc3Cl)c2)n[nH]1
Kb [3]: 0.084 nM | IC50 [4]: 46 nM | Kb [5]: 5 nM | IC50 [6]: 8 nM | IC50 [1]: 2 nM | IC50 [2]: 4 nM
